ChEMBL document CHEMBL1132173, “Novel derivatives of 2-pyridinemethylamine as selective, potent, and orally active agonists at 5-HT1A receptors” (J Med Chem, 1999)

Tests used:
[1] = target: T1, 5-hydroxytryptamine receptor 1A (Rattus norvegicus, UniProt P19327); assay: Binding affinity towards 5-hydroxytryptamine 1A receptor in rat cortex using [3H]8-OH-DPAT as a radioligand
T1 sequence (P19327 whole entry): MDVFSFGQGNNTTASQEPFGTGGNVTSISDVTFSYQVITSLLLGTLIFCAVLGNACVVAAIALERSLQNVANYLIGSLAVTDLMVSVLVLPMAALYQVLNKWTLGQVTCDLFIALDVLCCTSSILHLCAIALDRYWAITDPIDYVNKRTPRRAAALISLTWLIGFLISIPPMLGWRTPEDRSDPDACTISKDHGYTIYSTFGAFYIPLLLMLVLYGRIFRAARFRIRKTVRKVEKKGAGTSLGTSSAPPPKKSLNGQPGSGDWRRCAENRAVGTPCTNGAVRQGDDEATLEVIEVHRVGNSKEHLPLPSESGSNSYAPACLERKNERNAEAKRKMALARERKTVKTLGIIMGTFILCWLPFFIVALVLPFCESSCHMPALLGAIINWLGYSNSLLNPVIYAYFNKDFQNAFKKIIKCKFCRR
Outline: (§1)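 Rat tissue membranes, competition against radioligand at 23 °C. Nonspecific binding: 5-HT for 5-HT1A (30 min), (+)-butaclamol for D2 (60 min), phentolamine for α1 (30 min). Tris HCl 50 mM pH 7.4 buffers. Filtration through glass-fibre filters, then scintillation counting. Run in triplicate; IC50 by nonlinear regression; Ki by Cheng–Prusoff; mean pKi of three determinations.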

[2] = target: T2, 5-hydroxytryptamine receptor 1A (Homo sapiens, UniProt P08908); assay: In vitro effective concentration required to inhibit forskolin-stimulated cAMP levels in HA7 cells expressing human 5-HT1A receptor; assay type: functional, cell-based
T2 sequence (P08908 whole entry): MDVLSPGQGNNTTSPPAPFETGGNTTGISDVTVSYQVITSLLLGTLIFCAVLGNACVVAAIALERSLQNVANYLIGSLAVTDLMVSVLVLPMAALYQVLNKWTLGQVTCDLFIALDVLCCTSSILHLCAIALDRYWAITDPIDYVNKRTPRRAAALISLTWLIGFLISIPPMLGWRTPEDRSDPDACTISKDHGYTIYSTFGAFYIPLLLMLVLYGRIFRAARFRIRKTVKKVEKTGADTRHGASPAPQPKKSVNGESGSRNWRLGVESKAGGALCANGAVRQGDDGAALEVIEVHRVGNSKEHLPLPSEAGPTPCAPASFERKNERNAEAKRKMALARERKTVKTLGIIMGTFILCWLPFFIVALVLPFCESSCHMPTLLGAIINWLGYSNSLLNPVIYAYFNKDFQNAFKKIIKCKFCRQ
Outline: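 HeLa HA7 cells stably expressing human 5-HT1A, at 80–90% confluency, antibiotic-free for 24 h. Preincubated 10 min at RT in DMEM/10 mM Hepes, then drug at 0.1 nM–100 µM with 100 µM forskolin and 100 µM IBMX for 10 min at RT. Stopped with 0.1 N HCl; cAMP by radioimmunoassay as % of forskolin control; pEC50.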

Rattus norvegicus [3] = assay: Effective intraperitoneal dose in vivo in rat after 15 mins to induce lower lip retraction; assay type: functional; details: ip, 0.25 h
Outline: (§2)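 Observed in 10 min windows centred 15 and 60 min post-dose, 10 s each minute, scoring lower lip retraction present or absent (0–10).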

Rattus norvegicus [4] = assay: Induction of lower lip retraction in rat 60 min after administration, effective peroral dose determined in vivo; assay type: functional; details: po, 1 h; outline: as §2
D(2) dopamine receptor = D(2) dopamine receptor (Rattus norvegicus, UniProt P61169); assay: Binding affinity towards Dopamine receptor D2 in rat striatum using YM-09151-2 as a radioligand; assay type: tissue-based; outline: as §1
Sequence of D(2) dopamine receptor (P61169 whole entry): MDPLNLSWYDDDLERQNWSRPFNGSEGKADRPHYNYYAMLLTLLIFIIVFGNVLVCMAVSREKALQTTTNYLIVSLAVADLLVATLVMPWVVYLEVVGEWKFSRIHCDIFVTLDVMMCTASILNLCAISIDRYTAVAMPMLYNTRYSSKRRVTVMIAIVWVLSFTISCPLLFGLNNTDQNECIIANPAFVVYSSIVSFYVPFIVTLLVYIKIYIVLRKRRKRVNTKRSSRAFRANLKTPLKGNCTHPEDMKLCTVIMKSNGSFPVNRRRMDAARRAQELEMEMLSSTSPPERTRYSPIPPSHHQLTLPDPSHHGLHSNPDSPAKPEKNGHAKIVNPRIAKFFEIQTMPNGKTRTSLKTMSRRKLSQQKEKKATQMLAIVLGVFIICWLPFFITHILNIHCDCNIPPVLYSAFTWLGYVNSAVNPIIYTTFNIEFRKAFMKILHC

[5] = target: T3, Adrenergic receptor alpha-1 (Rattus norvegicus, UniProt P15823+P23944+P43140); assay: Binding affinity towards Alpha-1 adrenergic receptor using prazosin as a radioligand in rat cortex; outline: as §1
T3 sequence (P15823 whole entry): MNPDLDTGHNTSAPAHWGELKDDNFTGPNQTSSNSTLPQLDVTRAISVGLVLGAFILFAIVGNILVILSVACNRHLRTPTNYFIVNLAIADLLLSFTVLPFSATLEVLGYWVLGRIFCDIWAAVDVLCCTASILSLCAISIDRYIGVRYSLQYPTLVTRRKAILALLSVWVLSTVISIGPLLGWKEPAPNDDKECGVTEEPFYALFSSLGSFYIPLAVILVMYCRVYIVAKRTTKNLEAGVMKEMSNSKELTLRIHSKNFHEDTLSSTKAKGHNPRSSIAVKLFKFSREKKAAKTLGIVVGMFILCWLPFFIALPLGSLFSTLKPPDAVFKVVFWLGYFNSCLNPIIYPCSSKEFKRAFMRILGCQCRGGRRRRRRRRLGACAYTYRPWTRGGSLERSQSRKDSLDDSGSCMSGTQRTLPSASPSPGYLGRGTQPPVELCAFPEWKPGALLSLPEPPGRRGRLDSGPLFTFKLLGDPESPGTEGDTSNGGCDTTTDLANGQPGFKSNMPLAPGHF
T3 sequence (P23944 whole entry): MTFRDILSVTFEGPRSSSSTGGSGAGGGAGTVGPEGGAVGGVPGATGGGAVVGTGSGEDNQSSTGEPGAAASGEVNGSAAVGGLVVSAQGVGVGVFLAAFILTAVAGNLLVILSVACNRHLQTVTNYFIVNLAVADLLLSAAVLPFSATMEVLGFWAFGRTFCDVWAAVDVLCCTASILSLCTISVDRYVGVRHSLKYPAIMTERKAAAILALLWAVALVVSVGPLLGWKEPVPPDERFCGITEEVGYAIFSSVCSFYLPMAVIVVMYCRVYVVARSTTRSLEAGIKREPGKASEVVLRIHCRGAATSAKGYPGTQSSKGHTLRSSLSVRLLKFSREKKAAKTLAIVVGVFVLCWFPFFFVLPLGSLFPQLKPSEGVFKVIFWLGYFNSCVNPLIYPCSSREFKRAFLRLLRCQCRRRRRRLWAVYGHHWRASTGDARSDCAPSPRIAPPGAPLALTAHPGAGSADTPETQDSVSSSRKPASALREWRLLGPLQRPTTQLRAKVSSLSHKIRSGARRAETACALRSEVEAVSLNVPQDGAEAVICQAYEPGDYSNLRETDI
T3 sequence (P43140 whole entry): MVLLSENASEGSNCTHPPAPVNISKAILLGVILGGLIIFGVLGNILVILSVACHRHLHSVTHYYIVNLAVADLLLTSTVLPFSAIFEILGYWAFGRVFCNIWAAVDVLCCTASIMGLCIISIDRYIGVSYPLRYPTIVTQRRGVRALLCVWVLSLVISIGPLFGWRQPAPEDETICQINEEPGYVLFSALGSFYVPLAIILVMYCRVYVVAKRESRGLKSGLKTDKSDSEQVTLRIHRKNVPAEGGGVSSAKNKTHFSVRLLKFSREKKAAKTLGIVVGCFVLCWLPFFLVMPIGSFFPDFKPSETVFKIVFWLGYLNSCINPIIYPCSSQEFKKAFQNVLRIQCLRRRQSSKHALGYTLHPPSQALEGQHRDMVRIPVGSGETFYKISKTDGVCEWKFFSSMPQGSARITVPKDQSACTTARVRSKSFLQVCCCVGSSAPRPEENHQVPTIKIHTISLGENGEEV

Rattus norvegicus [6] = assay: Effective intraperitoneal dose in vivo in rat after 60 mins to induce lower lip retraction; assay type: functional; details: ip, 1 h; outline: as §2

SMILES | Ki [1] [nM] | EC50 [2] [nM] | ED50 (Rattus norvegicus [3]) [mg/kg] | ED50 (Rattus norvegicus [4]) [mg/kg] | Ki (D(2) dopamine receptor) [nM] | Log Ki [5] | ED50 (Rattus norvegicus [6]) [mg/kg]
COC1(CNCc2cccc(-n3cccn3)n2)CCN(C(=O)c2ccc(Cl)c(Cl)c2)CC1 | 30.2 |  |  |  |  |  | 
O=C(c1ccc(Cl)c(Cl)c1)N1CCC(O)(CNCc2cccc(-n3cccn3)n2)CC1 | 1.62 | 39.8 |  |  |  |  | 
CNc1cccc(CNCC2CCN(C(=O)c3ccc(Cl)c(Cl)c3)CC2)n1 |  | 21.9 |  |  |  |  | 
CCN(CC)c1nc(CNCC2(F)CCN(C(=O)c3ccc(F)c(Cl)c3)CC2)ccc1C | 1.38 | 28.8 | 0.32 | 0.11 |  |  | 
O=C(c1ccc(Cl)c(Cl)c1)N1CCC(CF)(CNCc2cccc(-n3cccn3)n2)CC1 | 9.12 | 309 |  |  |  |  | 
O=C(c1ccc(Cl)c(Cl)c1)N1CCC(CNCc2cccc(-c3cc[nH]n3)n2)CC1 |  | 3.02 |  |  |  |  | 
CC1(CNCc2cccc(-n3cccn3)n2)CCN(C(=O)c2ccc(Cl)c(Cl)c2)CC1 | 37.2 |  |  |  |  |  | 
CNc1cccc(CNCC2(F)CCN(C(=O)c3ccc(F)c(Cl)c3)CC2)n1 |  | 12.6 | 0.11 | 0.32 |  |  | 
Cc1ccc(CNCC2(F)CCN(C(=O)c3ccc(F)c(Cl)c3)CC2)nc1N(C)C |  | 3.72 | 0.04 | 0.08 |  |  | 
O=C(c1ccc(Cl)c(Cl)c1)N1CCC(F)(CNCc2cccc(N3CCC3)n2)CC1 | 0.2 | 10.7 | 0.32 | 0.45 | 309 | -6.35 | 0.45
Cc1ccc(N(C)C)nc1CNCC1(F)CCN(C(=O)c2ccc(F)c(Cl)c2)CC1 | 0.468 | 47.9 | 0.63 | 1.3 |  |  | 
O=C(c1ccc(Cl)c(Cl)c1)N1CCC(CNCc2cccc(-c3nccs3)n2)CC1 |  | 5.01 |  |  |  |  | 
O=C(c1ccc(Cl)c(Cl)c1)N1CCC(F)(CNCc2cccc(-c3nccs3)n2)CC1 | 0.794 | 22.9 | 0.45 | 1.3 | 3390 | -6.26 | 0.89
O=C(c1ccc(F)c(Cl)c1)N1CCC(F)(CNCc2cccc(-c3cc[nH]n3)n2)CC1 |  | 0.724 | 0.32 | 0.32 |  |  | 
O=C(c1ccc(Cl)c(Cl)c1)N1CCC(F)(CNCc2ccccn2)CC1 | 5.13 |  | 0.11 |  |  |  | 
CN(C)c1cccc(CNCC2(F)CCN(C(=O)c3ccc(Cl)c(Cl)c3)CC2)n1 |  | 2.95 | 0.62 | 0.32 |  | -6.76 | 0.45
CCNc1nc(CNCC2(F)CCN(C(=O)c3ccc(F)c(Cl)c3)CC2)ccc1C | 0.148 | 8.32 | 0.08 | 0.45 |  |  | 
Cc1ccc(CNCC2(F)CCN(C(=O)c3ccc(Cl)c(Cl)c3)CC2)nc1 |  | 20.9 |  | 0.62 |  |  | 
Cc1ccc(CNCC2(F)CCN(C(=O)c3ccc(F)c(Cl)c3)CC2)nc1 [BEFIRADOL] |  |  | 0.08 | 0.11 |  |  | 
